From PubChem BioAssay
Compounds with a hit are over-represented: about 4.2% of the library has one in this group of screens.
KCC2 mod: modulates chloride dependent transport by human KCC2; KCC2 cells, thallium flux FluoZin-2 fluorescence; AID 1456; 2.2% of 190,000 active; B-score of Tl+ flux slope (higher = more flux/activation; lower = inhibition) at 10 µM;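 active = thallium flux slope and its plate-corrected score both differing from the plate sample mean at a set confidence after two filtering rounds, in either direction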;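 note: slope of fluorescence scaled to starting intensity during 10 to 20 s after thallium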
KCNQ1 pot: human KCNQ1 channel potentiation or activation; P51787; AID 2648; B-score at 10 µM; 0.35% of 310,000 active; CHO-K1 KCNQ1, thallium flux FluxOR fluorescence; active compounds read high;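 active = fluorescence ratio B-score, a plate-corrected score, at least three library SD, with initial intensity B-score within 5 SD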
Target sequence (P51787 whole entry, looked up): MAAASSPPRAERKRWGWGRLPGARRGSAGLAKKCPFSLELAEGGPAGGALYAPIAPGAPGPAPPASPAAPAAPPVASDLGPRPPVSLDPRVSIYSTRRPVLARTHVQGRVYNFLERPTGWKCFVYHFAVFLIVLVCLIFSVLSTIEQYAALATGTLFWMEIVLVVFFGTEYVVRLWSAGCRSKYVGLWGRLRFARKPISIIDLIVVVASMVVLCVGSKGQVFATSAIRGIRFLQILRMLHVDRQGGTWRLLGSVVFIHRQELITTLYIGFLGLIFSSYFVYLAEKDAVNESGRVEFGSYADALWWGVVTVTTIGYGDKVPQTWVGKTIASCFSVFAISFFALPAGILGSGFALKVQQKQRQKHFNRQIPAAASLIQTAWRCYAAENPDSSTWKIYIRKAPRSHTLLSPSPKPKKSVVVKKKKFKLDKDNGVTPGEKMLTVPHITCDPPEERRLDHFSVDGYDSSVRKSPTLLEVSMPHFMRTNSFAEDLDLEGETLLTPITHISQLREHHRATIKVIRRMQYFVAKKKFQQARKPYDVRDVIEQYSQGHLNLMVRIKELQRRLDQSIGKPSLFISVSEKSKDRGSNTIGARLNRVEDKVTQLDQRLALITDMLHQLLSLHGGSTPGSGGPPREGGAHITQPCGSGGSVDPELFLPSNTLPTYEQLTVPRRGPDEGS
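Medium – assay buffer, equal DMSO in all wells · Material – CHO-K1 cell line with stable KCNQ1 potassium channel expression · Signal – kinetic FluxOR thallium fluorescence, 10-s 1-Hz baseline, 110-s post-stimulus read · Compound – single concentration per compound, DMSO matched to controls · Schedule – 37 °C overnight plating, 90-min dark dye load, 20-min compound pretreatment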
KCNQ1 inh: human KCNQ1 channel inhibition. AID 2642. CHO-K1 KCNQ1, FluxOR thallium flux fluorescence; active compounds read high. B-score at 10 µM. 1.3% of 310,000 active;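 active = compounds whose thallium flux B-score, printed positive for inhibition, exceeds three library SD while starting fluorescence stays within three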;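 note: channel opened by potassium depolarization with thallium stimulus after 20 min compound exposure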
AI-2 QS modul: modulates the Vibrio harveyi AI-2 quorum sensing system | Vibrio harveyi JMH597 AI-2 luminescence/OD600 ratio, 9 h; active compounds read low; strain lacks LuxN and CqsS sensors; 0 = neutral-control median | activity change, % at 7.5 µM | 0.4% of 300,000 active; in the data active = activity change below about -75%, passing the limit was not always enough; inconclusive = no clear call, values can overlap the other calls;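 note: luminescence divided by OD600 gain over 9 h not by final OD600 alone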
SUMO Mot1 rescue: SUMOylation pathway inhibition by Mot1-301 growth rescue | S. cerevisiae Mot1-301 growth rescue, ATP luminescence, 38.5C; percent above DMSO median, 100 means doubled | growth rescue, % at 18.8 µM | 1% of 320,000 active | AID 2716;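 active = every valid replicate shows activation above 250% relative to neutral control wells; inactive = the rest, any valid replicate at or below 250%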;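 note: OY570 slx delta 5 strain wells were the positive control but not used for scaling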
hERG rescue: compounds protecting human hERG from proarrhythmic drug block; Q12809; CHO-hERG, FluxOR thallium flux, dofetilide IC70 present; activation (rescue from dofetilide block), less the hit threshold, % at 10 µM; 0.51% of 310,000 active; AID 1511;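 active = activation above the mean of controls blocked by dofetilide plus 5 SD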;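 note: thallium influx through hERG after potassium depolarization seen as dye fluorescence rise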
KCC2 secondary: confirmation of human KCC2 transport modulators; shares compounds with KCC2 mod; normalised thallium flux (F/F0 slope) at 10 µM; 15% of 3,700 active; HEK293-KCC2, thallium flux, FluoZin2 fluorescence; active compounds read high;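 active = thallium flux slope above the same plate's solvent-only control mean plus 3 SD; inconclusive = the two replicate wells disagree; inactive = no significant difference from solvent-only control wells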
KCC2 bumet counter: thallium flux persisting under bumetanide in KCC2 cells, counter-screen secondary assay; 49% of 3,700 active; shares compounds with KCC2 mod; HEK293-KCC2 + bumetanide/ouabain, thallium flux FluoZin2; active compounds read high; normalized thallium flux at 10 µM;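 active = thallium entry rate above the same plate's blocked-transporter control wells by more than 3 SD; inconclusive = the two repeat wells disagree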;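 note: raw slope of fluorescence over initial fluorescence between 10 and 20 s after thallium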
KCC2 sec2: KCC2 (human) modulation, second secondary assay | shares compounds with KCC2 mod | HEK293-KCC2, thallium flux FluoZin2 fluorescence; actives lie on both sides; F/F0 rise rate, 10–20 s post-thallium | normalized thallium flux at 10 µM | 23% of 3,700 active;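 active = thallium flux slope more than 3 SD above or below the plate's solvent-only control mean, mostly below; inconclusive = the two repeat wells disagreed; inactive = no significant shift from solvent-only controls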;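 note: raw slope with 0.1% DMSO as baseline and bumetanide as block control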
HEK293 Tl flux: parental HEK flux effect, counter-screen | shares compounds with KCC2 mod | HEK293 parental cells, thallium flux FluoZin2, ouabain; baseline-ratio fluorescence slope, 10–20 s after thallium | thallium flux rate (normalised fluorescence) at 10 µM | 46% of 3,700 active;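 active = thallium flux rate significantly above the same plate's solvent-only control wells, beyond their mean plus 3 SD; inconclusive = the two replicate wells gave conflicting results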
KCC2 ouabain: confirmation of human KCC2 modulators with ouabain | raw Tl+ flux slope (below DMSO = inhibition, above = activation) at 10 µM | shares compounds with KCC2 mod | HEK293-KCC2, thallium flux FluoZin2 fluorescence; bidirectional: low = inhibitor, high = activator | 48% of 3,700 active;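 active = thallium flux slope beyond 3 SD from same-plate DMSO control mean in most replicates, usually higher, sometimes lower; inconclusive = repeat tests gave conflicting results; inactive = no significant difference from controls in most replicates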;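 note: slope of initial-normalized fluorescence between seconds 10 and 20 after thallium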
HEK293 Tl flux2: counter-screen for KCC2 modulators: effect in parental HEK293 cells. thallium flux slope at 10 µM. shares compounds with KCC2 mod. 33% of 3,700 active. AID 1718. thallium flux FluoZin-2 fluorescence slope;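 active = thallium flux slope above the same plate's solvent-control mean plus 3 SD in both duplicate wells; inconclusive = duplicate wells that disagreed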;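 note: run without ouabain in cells lacking the KCC2 cotransporter; slope of fluorescence scaled to its starting value between 10 and 20 s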
Active calls of the source: *; i = inactive; ? = inconclusive; nt = not tested or not shown.

SMILES | KCC2 mod | KCNQ1 pot | KCNQ1 inh | AI-2 QS modul | SUMO Mot1 rescue | hERG rescue | KCC2 secondary | KCC2 bumet counter | KCC2 sec2 | HEK293 Tl flux | KCC2 ouabain | HEK293 Tl flux2
COc1ccc(C(=O)NC(=S)NNC(=O)COc2ccccc2)cc1 | 35* | i | i | 23 | -14 | -10 | 0.023* | 0.072* | ? | 0.036* | 0.051* | 0.021*
CCOC(=O)Cc1csc(NC(=O)c2ccc(OC)c(OC)c2)n1 | -0.0054 | i | i | 17 | nt | -12 | nt | nt | nt | nt | nt | nt
O=C(NNc1nc(-c2ccccc2)cs1)c1ccco1 | -6.2* | i | i | -31 | -9 | -5 | ? | ? | 0.019* | ? | 0.012* | 0.01
O=C(Nc1nccs1)NC(C(F)(F)F)C(F)(F)F | 0.041 | i | i | 52 | 7 | -7 | nt | nt | nt | nt | nt | nt
CN(C1CCS(=O)(=O)C1)S(=O)(=O)c1cccc2nsnc12 (configuration not stated) | nt | i | i | 24 | -10 | -2 | 0.006 | 0.0046 | 0.029 | 0.0077 | 0.018 | 0.011
O=C(c1ccc(COc2ccccc2Br)o1)N1CCN(c2ccccn2)CC1 | -6.5* | i | i | -7 | 196 | -11 | ? | ? | 0.032 | 0.0058* | 0.013* | 0.011
COc1ccc(OC)c(C2=Nn3c(nnc3C3CCCCC3)SC2)c1 | -1.5 | i | i | 0 | 4 | -5 | nt | nt | nt | nt | nt | nt
COc1ccc(S(=O)(=O)NCCSCc2ccco2)cc1 | nt | i | i | -1 | 2 | -4 | nt | nt | nt | nt | nt | nt
C/C(=N\Nc1c([N+](=O)[O-])c(C)nn1C)c1ccc(F)cc1F | -0.47 | i | i | 1 | -7 | -9 | nt | nt | nt | nt | nt | nt
CN1C(=S)SC(C)(C)C1NO (configuration not stated) | -4.7* | i | i | -6 | -9 | -7 | 0.0084 | 0.0045 | 0.032 | 0.0075 | 0.021 | 0.011
O=S(=O)(c1ccc(Cl)cc1)N(CCCN1CCOCC1)Cc1cccs1 | nt | i | i | 4 | 36 | -15 | 0.017 | 0.0042 | 0.029 | ? | 0.015 | 0.0099
COc1cc([N+](=O)[O-])cc2sc(NC(=O)c3c(F)cccc3F)nc12 | -0.067 | i | i | -4 | 4 | -2 | nt | nt | nt | nt | nt | nt
O=C(NCc1csc(-c2ccccc2)n1)c1cc(F)cc2c1OCOC2 | -3.8* | i | i | 3 | -2 | -12 | ? | 0.0053 | 0.029 | 0.0061 | 0.015* | 0.0098
O=C1NC[C@@H](Cc2cccc3ccccc23)N(CCc2cc(C(F)(F)F)cc(C(F)(F)F)c2)C1=O | -3.9* | i | i | 28 | 15 | -5 | 0.0058 | 0.0045 | 0.025* | 0.0071 | 0.016 | 0.0097
COc1ccc(Cl)cc1C(=O)NNC(=O)CN1C(=O)C2CC=CCC2C1=O (configuration not stated) | 0.038 | i | i | 15 | nt | -16 | nt | nt | nt | nt | nt | nt
